Assay results as given in publication PMC5035790 (Annals of Oncology, 2016).
Marks after values point to notes of the source that are not given here.

System: patients with advanced solid tumors or non-Hodgkin's lymphoma
Assay: Phase I dose-escalation study: safety, tolerability, MTD, adverse events
Format: in vivo, human
Summary of the method: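 Adults with advanced solid tumours (plus NHL and type 2 diabetic expansion cohorts) received a 1-h IV infusion on days 1, 8 and 15 of 28-day cycles over 0.1–1.2 mg/kg. Accelerated titration escalated the dose by 100% per cohort. MTD was the highest dose given to six patients with ≤1 DLT. Fasting was 8 h pre- and 3 h post-start on cycle 1 day 1. AEs were assessed at planned times each cycle and at follow-up.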

[1] = diabetic expansion, 0.4 mg/kg, n=6
[2] = solid tumors expansion, 0.8 mg/kg, n=25

## COc1c(OCCCN2CCOCC2)ccc2c1N=C(NC(=O)c1cnc(N)nc1)N1CCN=C21 [copanlisib, Copanlisib]
0.8 mg/kg dose-escalation cohort
  dose-limiting toxicities (DLTs): no DLTs
14 of 57 patients
  dose modifications caused by drug-related AEs: 25%
NHL expansion, 0.8 mg/kg, n=9
  Any drug-related AE: 8 (89) n (%)
  Drug-related AEs of grade 3: 5 (56) n (%)
  Drug-related AEs of grade 4: 1 (11) n (%)
  Drug-related diarrhea, all grades: 3 (33) n (%)
  Drug-related diarrhea, grade 3: 0 n (%)
  Drug-related fatigue, all grades: 3 (33) n (%)
  Drug-related fatigue, grade 3: 0 n (%)
  Drug-related hyperglycemia, all grades: 8 (89) n (%)
  Drug-related hyperglycemia, grade 3: 3 (33) n (%)
  Drug-related hypertension, all grades: 3 (33) n (%)
  Drug-related hypertension, grade 3: 3 (33) n (%)
  Drug-related nausea, all grades: 7 (78) n (%)
  Drug-related nausea, grade 3: 0 n (%)
  Drug-related oral cavity mucositis, all grades: 3 (33) n (%)
  Drug-related oral cavity mucositis, grade 3: 0 n (%)
  Drug-related rash/desquamation, all grades: 2 (22) n (%)
  Drug-related rash/desquamation, grade 3: 1 (11) n (%)
  Drug-related vomiting, all grades: 1 (11) n (%)
  Drug-related vomiting, grade 3: 0 n (%)
All patients, n=57, text
  Drug-related hyperglycemia, all grades: 63%
  Drug-related hypertension, all grades: 21%
  Drug-related hypertension, grade 3: 14%
  diarrhea, all-grade: 16%
  diarrhea, grade ≥3: 2%
  drug-related rash, grade 3: 7%
All patients, n=57, text, all events grade ≤2
  Drug-related nausea, all grades: 37%
Cohort 1, 0.1 mg/kg, n=1
  Any drug-related AE: 1 (100) n (%)
  Drug-related AEs of grade 3: 0 n (%)
  Drug-related AEs of grade 4: 0 n (%)
  Drug-related diarrhea, all grades: 0 n (%)
  Drug-related diarrhea, grade 3: 0 n (%)
  Drug-related fatigue, all grades: 0 n (%)
  Drug-related fatigue, grade 3: 0 n (%)
  Drug-related hyperglycemia, all grades: 0 n (%)
  Drug-related hyperglycemia, grade 3: 0 n (%)
  Drug-related hypertension, all grades: 0 n (%)
  Drug-related hypertension, grade 3: 0 n (%)
  Drug-related nausea, all grades: 0 n (%)
  Drug-related nausea, grade 3: 0 n (%)
  Drug-related oral cavity mucositis, all grades: 0 n (%)
  Drug-related oral cavity mucositis, grade 3: 0 n (%)
  Drug-related rash/desquamation, all grades: 0 n (%)
  Drug-related rash/desquamation, grade 3: 0 n (%)
  Drug-related vomiting, all grades: 0 n (%)
  Drug-related vomiting, grade 3: 0 n (%)
Cohort 2, 0.2 mg/kg, n=3
  Any drug-related AE: 3 (100) n (%)
  Drug-related AEs of grade 3: 2 (67) n (%)
  Drug-related AEs of grade 4: 0 n (%)
  Drug-related diarrhea, all grades: 2 (67) n (%)
  Drug-related diarrhea, grade 3: 1 (33) n (%)
  Drug-related fatigue, all grades: 1 (33) n (%)
  Drug-related fatigue, grade 3: 0 n (%)
  Drug-related hyperglycemia, all grades: 1 (33) n (%)
  Drug-related hyperglycemia, grade 3: 0 n (%)
  Drug-related hypertension, all grades: 0 n (%)
  Drug-related hypertension, grade 3: 0 n (%)
  Drug-related nausea, all grades: 3 (100) n (%)
  Drug-related nausea, grade 3: 0 n (%)
  Drug-related oral cavity mucositis, all grades: 1 (33) n (%)
  Drug-related oral cavity mucositis, grade 3: 0 n (%)
  Drug-related rash/desquamation, all grades: 0 n (%)
  Drug-related rash/desquamation, grade 3: 0 n (%)
  Drug-related vomiting, all grades: 1 (33) n (%)
  Drug-related vomiting, grade 3: 0 n (%)
Cohort 3, 0.4 mg/kg, n=3
  Any drug-related AE: 2 (67) n (%)
  Drug-related AEs of grade 3: 1 (33) n (%)
  Drug-related AEs of grade 4: 0 n (%)
  Drug-related diarrhea, all grades: 0 n (%)
  Drug-related diarrhea, grade 3: 0 n (%)
  Drug-related fatigue, all grades: 0 n (%)
  Drug-related fatigue, grade 3: 0 n (%)
  Drug-related hyperglycemia, all grades: 1 (33) n (%)
  Drug-related hyperglycemia, grade 3: 0 n (%)
  Drug-related hypertension, all grades: 1 (33) n (%)
  Drug-related hypertension, grade 3: 1 (33) n (%)
  Drug-related nausea, all grades: 0 n (%)
  Drug-related nausea, grade 3: 0 n (%)
  Drug-related oral cavity mucositis, all grades: 0 n (%)
  Drug-related oral cavity mucositis, grade 3: 0 n (%)
  Drug-related rash/desquamation, all grades: 0 n (%)
  Drug-related rash/desquamation, grade 3: 0 n (%)
  Drug-related vomiting, all grades: 0 n (%)
  Drug-related vomiting, grade 3: 0 n (%)
Cohort 4, 0.8 mg/kg, n=7
  Any drug-related AE: 7 (100) n (%)
  Drug-related AEs of grade 3: 4 (57) n (%)
  Drug-related AEs of grade 4: 0 n (%)
  Drug-related diarrhea, all grades: 1 (14) n (%)
  Drug-related diarrhea, grade 3: 0 n (%)
  Drug-related fatigue, all grades: 0 n (%)
  Drug-related fatigue, grade 3: 0 n (%)
  Drug-related hyperglycemia, all grades: 7 (100) n (%)
  Drug-related hyperglycemia, grade 3: 4 (57) n (%)
  Drug-related hypertension, all grades: 1 (14) n (%)
  Drug-related hypertension, grade 3: 0 n (%)
  Drug-related nausea, all grades: 1 (14) n (%)
  Drug-related nausea, grade 3: 0 n (%)
  Drug-related oral cavity mucositis, all grades: 0 n (%)
  Drug-related oral cavity mucositis, grade 3: 0 n (%)
  Drug-related rash/desquamation, all grades: 0 n (%)
  Drug-related rash/desquamation, grade 3: 0 n (%)
  Drug-related vomiting, all grades: 1 (14) n (%)
  Drug-related vomiting, grade 3: 0 n (%)
Cohort 5, 1.2 mg/kg, n=3
  Any drug-related AE: 3 (100) n (%)
  Drug-related AEs of grade 3: 2 (67) n (%)
  Drug-related AEs of grade 4: 1 (33) n (%)
  Drug-related diarrhea, all grades: 0 n (%)
  Drug-related diarrhea, grade 3: 0 n (%)
  Drug-related fatigue, all grades: 0 n (%)
  Drug-related fatigue, grade 3: 0 n (%)
  Drug-related hyperglycemia, all grades: 3 (100) n (%)
  Drug-related hyperglycemia, grade 3: 1 (33) n (%)
  Drug-related hypertension, all grades: 0 n (%)
  Drug-related hypertension, grade 3: 0 n (%)
  Drug-related nausea, all grades: 1 (33) n (%)
  Drug-related nausea, grade 3: 0 n (%)
  Drug-related oral cavity mucositis, all grades: 0 n (%)
  Drug-related oral cavity mucositis, grade 3: 0 n (%)
  Drug-related rash/desquamation, all grades: 0 n (%)
  Drug-related rash/desquamation, grade 3: 0 n (%)
  Drug-related vomiting, all grades: 1 (33) n (%)
  Drug-related vomiting, grade 3: 0 n (%)
[1]
  Any drug-related AE: 5 (83) n (%)
  Drug-related AEs of grade 3: 3 (50) n (%)
  Drug-related AEs of grade 4: 0 n (%)
  Drug-related diarrhea, all grades: 1 (17) n (%)
  Drug-related diarrhea, grade 3: 0 n (%)
  Drug-related fatigue, all grades: 0 n (%)
  Drug-related fatigue, grade 3: 0 n (%)
  Drug-related hyperglycemia, all grades: 1 (17) n (%)
  Drug-related hyperglycemia, grade 3: 1 (17) n (%)
  Drug-related hypertension, all grades: 2 (33) n (%)
  Drug-related hypertension, grade 3: 2 (33) n (%)
  Drug-related nausea, all grades: 2 (33) n (%)
  Drug-related nausea, grade 3: 0 n (%)
  Drug-related oral cavity mucositis, all grades: 0 n (%)
  Drug-related oral cavity mucositis, grade 3: 0 n (%)
  Drug-related rash/desquamation, all grades: 1 (17) n (%)
  Drug-related rash/desquamation, grade 3: 1 (17) n (%)
  Drug-related vomiting, all grades: 0 n (%)
  Drug-related vomiting, grade 3: 0 n (%)
During the study
  diabetic ketoacidosis: no patients
Laboratory finding
  patients with elevated aminotransferase grade ≥3: five
n=57
  patients who discontinued because of AEs: Four
n=57, text
  hyperglycemia grade 4, regardless of causality: 2%
Six of 57 patients
  serious drug-related AEs: 11%
[2]
  Any drug-related AE: 20 (80) n (%)
  Drug-related AEs of grade 3: 12 (48) n (%)
  Drug-related AEs of grade 4: 0 n (%)
  Drug-related diarrhea, all grades: 2 (8) n (%)
  Drug-related diarrhea, grade 3: 0 n (%)
  Drug-related fatigue, all grades: 2 (8) n (%)
  Drug-related fatigue, grade 3: 0 n (%)
  Drug-related hyperglycemia, all grades: 15 (60) n (%)
  Drug-related hyperglycemia, grade 3: 8 (32) n (%)
  Drug-related hypertension, all grades: 5 (20) n (%)
  Drug-related hypertension, grade 3: 2 (8) n (%)
  Drug-related nausea, all grades: 7 (28) n (%)
  Drug-related nausea, grade 3: 0 n (%)
  Drug-related oral cavity mucositis, all grades: 2 (8) n (%)
  Drug-related oral cavity mucositis, grade 3: 0 n (%)
  Drug-related rash/desquamation, all grades: 6 (24) n (%)
  Drug-related rash/desquamation, grade 3: 2 (8) n (%)
  Drug-related vomiting, all grades: 3 (12) n (%)
  Drug-related vomiting, grade 3: 0 n (%)
total, n=57
  Any drug-related AE: 49 (86) n (%)
  Drug-related AEs of grade 3: 29 (51) n (%)
  Drug-related AEs of grade 4: 2 (4)^b n (%)
  Drug-related diarrhea, all grades: 9 (16) n (%)
  Drug-related diarrhea, grade 3: 1 (2) n (%)
  Drug-related fatigue, all grades: 6 (11) n (%)
  Drug-related fatigue, grade 3: 0 n (%)
  Drug-related hyperglycemia, all grades: 36 (63) n (%)
  Drug-related hyperglycemia, grade 3: 17 (30) n (%)
  Drug-related hypertension, all grades: 12 (21) n (%)
  Drug-related hypertension, grade 3: 8 (14) n (%)
  Drug-related nausea, all grades: 21 (37) n (%)
  Drug-related nausea, grade 3: 0 n (%)
  Drug-related oral cavity mucositis, all grades: 6 (11) n (%)
  Drug-related oral cavity mucositis, grade 3: 0 n (%)
  Drug-related rash/desquamation, all grades: 9 (16) n (%)
  Drug-related rash/desquamation, grade 3: 4 (7) n (%)
  Drug-related vomiting, all grades: 7 (12) n (%)
  Drug-related vomiting, grade 3: 0 n (%)
Two patients, three events
  patients with drug-related grade 4 AEs: 4%
